Source: PubChem BioAssay
APJ antag: APJ receptor antagonism. CHO-K1 APJ beta-arrestin complementation, luminescence. inhibition, % at 20 µM. 330,000 tested, 0.32% active;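 active means inhibition above about 40% at 20 µM, limit read from the data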;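 further: cells challenged with 10 nM apelin-13 agonist together with compound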
APJ ag: activates the human apelin receptor APJ; CHO-K1 APJ PathHunter beta-arrestin, luminescence; 0% DMSO wells, 100% apelin; activation, % at 20 µM; 330,000 tested, 0.11% active; AID 2520;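 active means activation more than six SD over the plate average, tested at 20 µM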
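Test system: CHO-K1 APJ beta-arrestin complementation cell line | Compound: Single test compound dose, 20 µM final, 1% DMSO | Incubation: Compound 90 min 25 °C, reagent 1 h | Measured by: beta-gal luminescence | Read-out basis: APJ–arrestin association signal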
B2AR ag: agonists of human beta-2 adrenergic receptor inducing internalization. Am2.2-beta2AR cells, FAP receptor internalization, flow cytometry. response, % (concentration not given with the values). 340,000 tested, 0.43% active. AID 504454;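 active means response above a set limit, near 3 SD of response in nonfluorescent compounds, cut at about 42% in these data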
Target sequence (P07550 whole entry, looked up): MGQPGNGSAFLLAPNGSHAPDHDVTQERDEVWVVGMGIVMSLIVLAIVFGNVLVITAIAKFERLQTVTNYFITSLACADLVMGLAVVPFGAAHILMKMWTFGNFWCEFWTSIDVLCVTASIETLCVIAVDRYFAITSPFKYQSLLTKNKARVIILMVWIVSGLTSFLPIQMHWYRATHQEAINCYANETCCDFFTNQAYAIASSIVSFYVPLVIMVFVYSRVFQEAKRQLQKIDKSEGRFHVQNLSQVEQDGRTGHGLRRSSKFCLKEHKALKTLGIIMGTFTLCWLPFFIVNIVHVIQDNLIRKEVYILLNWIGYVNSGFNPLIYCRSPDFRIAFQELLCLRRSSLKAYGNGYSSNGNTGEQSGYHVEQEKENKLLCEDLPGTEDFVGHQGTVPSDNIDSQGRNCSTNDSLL
CXCR6 inh: blocks human CXCR6 beta-arrestin recruitment | O00574 | AID 602244 | inhibition, % at 20 µM | 360,000 tested, 0.36% active | CHO-K1 PathHunter CXCR6 beta-arrestin, luminescence; in the data active means inhibition above about 34%, passing the limit was not always enough;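 further: antagonist mode with CXCL16 agonist at 10 nM final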
CCR6 antag: blocks CCL20-driven beta-arrestin recruitment at human CCR6; P51684; CHO-K1 CCR6 PathHunter beta-arrestin, luminescence, CCL20-stimulated; inhibition, % at 20 µM; 340,000 tested, 0.49% active;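 active means compounds whose inhibition of the agonist-driven luminescence signal at 20 µM reaches about 50%, limit read from the data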;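 further: cells stimulated with CCL20 at 14 nM final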
EBI2 antag: blocks human EBI2 receptor beta-arrestin signaling; P32249; EBI2 beta-arrestin recruitment, luminescence, 7a,25-OHC stimulated; inhibition, % at 5 µM; 360,000 tested, 0.81% active; AID 651636; in the data active means inhibition above about 38%;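 further: enzyme fragment complementation signal reports receptor beta-arrestin coupling in cells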
Of the large screens only hits and unclear results are named; the others gave an inactive call. Compounds with a hit are over-represented: about 1.8% of the library has one in this group of screens.

O=C1[C@@H]2Cc3c([nH]c4ccccc34)C(c3cccc([N+](=O)[O-])c3)N2C(=O)CN1CCCO (some centres undefined)	CCR6 antag 50.7
COc1ccc(-c2csc(NC(=S)NC(=O)c3ccco3)n2)cc1Br	none
CCNC(=O)c1cc2c(=O)n3cccc(C)c3nc2n(CCc2ccccc2)c1=N	B2AR ag 89
O=[N+]([O-])c1cc(Cl)ccc1N1CCCC1	none
O=C1C(Cl)=C(N2CCN(c3ccccc3[N+](=O)[O-])CC2)C(=O)c2ccccc21	B2AR ag 81, CXCR6 inh 42 (no result: APJ antag, APJ ag, CCR6 antag)
COc1ccc(C)c(NC(=O)NCCc2cnc[nH]2)c1	none
CCOc1ccccc1N(CC(=O)NC(C)(C)C)C(=O)CCC(=O)Nc1nccs1	none
O=C(NCCc1ccccc1)c1cccs1	none
CCOC(=O)C1CCN(CC(C)(C)NS(=O)(=O)c2ccc(C)cc2)CC1	none
COc1cc(OC)c(-c2c3cc(O)c(=O)cc-3oc3cc(O)c(O)cc23)cc1OC	CCR6 antag 64
CN(C)c1ccc(NC(=O)COC(=O)Cn2nnc3ccccc32)cc1	none
Cc1cc(C)c2nc(SCC(=O)N3CC(=O)Nc4ccccc43)c(C#N)cc2c1	EBI2 antag 49
Cn1cccc1Cc1nnc(SCC(=O)NCc2ccccc2)n1-c1ccc(F)cc1	none
O=C(NCc1ccco1)c1ccc(Cn2c(=O)c3ccccc3n(Cc3ccc(Cl)cc3)c2=O)cc1	none
COc1ccc(NC(=O)CN2C(=O)/C(=C3\SC(=S)N(CCC(=O)O)C3=O)c3ccccc32)cc1	CCR6 antag 55.2
COc1ccc(C2N(c3ccccc3)CCN2c2ccccc2)cc1O	none
O=c1nc2s/c(=C\c3ccc(-c4ccccc4[N+](=O)[O-])o3)c(=O)n2nc1-c1ccccc1	CCR6 antag 58 (no result: APJ antag, APJ ag)
Cc1ccc(-n2c(N)c(C(=O)Nc3c(C)n(C)n(-c4ccccc4)c3=O)c3nc4ccccc4nc32)cc1	B2AR ag 68
CC(=O)c1cccc(NC(=S)NC(=O)c2cncc(Br)c2)c1	CCR6 antag 56
CCCCCOc1ccc(/C=c2\sc3nc(=O)c(-c4ccccc4)nn3c2=O)cc1OC	none
COc1ccc(C2/C=C\CN(C(=O)C3CC3)CC(=O)N2Cc2ccc(F)cc2)cc1 (centres undefined)	none
Cc1ccc(Oc2c(C(N)=O)cc([N+](=O)[O-])cc2[N+](=O)[O-])cc1	B2AR ag 57 (no result: CCR6 antag)
O=C(C1=C[C@H](c2csc3ccccc23)C[C@H](OCc2ccc(CO)cc2)O1)N1CCN(Cc2ccc3c(c2)OCO3)CC1	EBI2 antag 51
Cc1ccccc1C(=O)Nc1cccc(C(=O)N/N=C/c2cc(Cl)cc([N+](=O)[O-])c2O)c1	CCR6 antag 71
C=CCC[C@@H](Cc1ccc(F)cc1)C(=O)OC[C@@H](Cc1ccccc1)NC(=O)[C@@H](CC=C)CC(=O)N[C@@H](CO)Cc1ccccc1	none
O=c1c2ccccc2nc2c3ccccc3c(NCCN3CCOCC3)nn12	none (no result: B2AR ag, CXCR6 inh, CCR6 antag, EBI2 antag)
CC1(C(=O)NS(=O)(=O)c2ccccc2)CCN1C(=O)CC1CCCCC1 (centres undefined)	none (no result: APJ antag, APJ ag, B2AR ag, CCR6 antag)
NS(=O)(=O)c1ccc(CCNc2ccn3nc(-c4ccccc4)cc3n2)cc1	none (no result: APJ antag, APJ ag, B2AR ag, CCR6 antag)
CC(C)COCc1ccc(O)c2ncccc12	EBI2 antag 44
Cc1cccn2c(=O)c3cc(C(=O)NC4CCCC4)c(=N)n(Cc4ccc(F)cc4)c3nc12	B2AR ag 103
COC(=O)C[C@@H]1CC[C@H](NC(=O)Nc2ccc(OC)cc2)[C@@H](CO)O1	none (no result: APJ antag, APJ ag, B2AR ag, CXCR6 inh, CCR6 antag)
COc1ccc(CCNC(=O)c2ccc([N+](=O)[O-])cc2)cc1	none
COc1ccc(NC(=O)COC(=O)C2CCN(S(=O)(=O)c3cccs3)CC2)cc1	none
O=C(O)c1ccccc1NS(=O)(=O)c1ccc(NNC(=S)Nc2ccc(OC(F)F)cc2)c([N+](=O)[O-])c1	CXCR6 inh 35, CCR6 antag 53 (no result: APJ antag, APJ ag)
CCCCC(C(=O)NC(C)(C)C)N(Cc1ccccc1Cl)C(=O)c1snc(C(N)=O)c1N (centres undefined)	none
CCOc1cc(N2CCOCC2)c(OCC)cc1NC(=O)COC(=O)/C=C/c1ccc(OC(F)F)cc1	none
O=C(C1=C[C@H](c2csc3ccccc23)C[C@H](OCc2ccc(CO)cc2)O1)N1CCN(Cc2ccccc2)CC1	none
C=C1CC(COc2ccc3c(C)c(Cl)c(=O)oc3c2)(c2ccccc2)OC1=O (centres undefined)	CXCR6 inh 37, EBI2 antag 56 (no result: APJ antag, APJ ag)
O=[N+]([O-])c1ccc(NN=Cc2ccc(O)cc2O)nc1	CCR6 antag 63 (no result: APJ antag, APJ ag)
Cn1c2ccccc2c2ccc3c(c21)C(=O)C=CC3=O	B2AR ag 76, CXCR6 inh 70, CCR6 antag 109 (no result: APJ antag, APJ ag)
Cc1ccc(NC(=O)/C(C#N)=C/c2ccc(C)s2)c(C)c1	none
C=C(CC[C@@H](O)C(C)(C)O)[C@H]1CC[C@]2(C)[C@@H]1CCC1[C@@]3(C)CC[C@H](O)C(C)(C)C3CC[C@]12C (some centres undefined)	CCR6 antag 69
CCCCOc1ccc(C(=O)N/N=C/c2ccc(OCCN3CCCCC3)c(OC)c2)cc1	B2AR ag 43
CCN(CC)CCOc1ccc(Br)cc1	none
COc1ccc(Cn2c(/C=C/c3ccccc3)nc3ccccc32)cc1	EBI2 antag 42
O=C(COC(=O)CCNS(=O)(=O)c1ccc(Cl)cc1)Nc1ccccc1OC(F)F	none
CCOC(=O)CSC1=NC(=O)/C(=C/c2ccc(Br)cc2)S1	CCR6 antag 59
CC1C(c2ccccc2)N(C)C(c2ccccc2)C(C)C1(O)C#Cc1ccccc1 (centres undefined)	CCR6 antag 50
O=C(Nc1ccc(Cc2nc3ccccc3s2)cc1)c1ccncc1	none
O=C1C=CC(=O)N1Cc1ccccc1	CXCR6 inh 89.6, CCR6 antag 106.7
O=C(O)CCCN1C(=O)/C(=C\c2ccc(-c3nc4ccccc4s3)o2)SC1=S	B2AR ag 53, CXCR6 inh 43
COc1ccc(N2CC(C(=O)N/N=C/c3cc([N+](=O)[O-])ccc3O)CC2=O)cc1 (centres undefined)	CCR6 antag 56
CCCN1C(=O)/C(=C2/C=Cc3ccccc3N2CC)SC1=S	APJ antag 42
CC(=O)/C=C1/C(=O)Nc2ccccc21	APJ antag 92, CCR6 antag 76
CC(OC(=O)c1ccc(S(C)(=O)=O)c([N+](=O)[O-])c1)C(=O)NC1C2CC3CC(C2)CC1C3 (centres undefined)	EBI2 antag 65 (no result: APJ antag, APJ ag, B2AR ag, CCR6 antag)
COc1ccccc1-c1cc(C(F)(F)F)nc(S(C)(=O)=O)n1	B2AR ag 58
COc1ccc(/C=C2/C(=O)N(c3ccccc3)N=C2C)cc1Br	B2AR ag 76
CN(C(=O)c1cc(-c2cccs2)nn1-c1ccccc1)C1CCS(=O)(=O)C1 (centres undefined)	none (no result: APJ antag, APJ ag, B2AR ag, CCR6 antag)
